Legend:
Type in all cases: functional
HOP-62 = assay: Growth inhibition of human HOP62 cells after 48 hrs by SRB assay; details: HOP-62, 48 h
Summary of the method: (§1)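 NCI-60 panel protocol with adherent lines. Cells were seeded at 5,000–40,000 cells/well, depending on doubling time, and pre-incubated 24 h at 37 °C, 5% CO₂. Time-zero plates were TCA-fixed at drug addition. Drugs were dissolved in DMSO and exposed for 48 h. Cells were fixed with cold TCA (final 10%) for 60 min at 4 °C, stained with 0.4% SRB in 1% acetic acid for 10 min, solubilized with 10 mM trizma base, and read at A515.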

SW-620 = assay: Growth inhibition of human SW620 cells after 48 hrs by SRB assay; details: SW-620, 48 h
Summary of the method: (§2)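 NCI 60-cell panel, five-dose format: cells plated at 5,000–40,000/well by doubling time, preincubated 24 h at 37 °C, 5% CO2; time-zero plates TCA-fixed. Compound dissolved in DMSO, five concentrations (0.01, 0.1, 1, 10, 100 µM) plus control, 48 h. Cells fixed with cold TCA, stained with 0.4% SRB in 1% acetic acid, bound dye solubilized in 10 mM trizma base, absorbance at 515 nm. GI50 taken from [(Ti–Tz)/(C–Tz)]×100 = 50.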

TK-10 = assay: Growth inhibition of human TK10 cells after 48 hrs by SRB assay; details: TK-10, 48 h; summary of the method: as §2
A498 = assay: Growth inhibition of human A498 cells after 48 hrs by SRB assay; details: A498, 48 h; summary of the method: as §1
BT-549 = assay: Growth inhibition of human BT549 cells after 48 hrs by SRB assay; details: BT-549, 48 h; summary of the method: as §1
NCI-H226 = assay: Growth inhibition of human NCI-H226 cells after 48 hrs by SRB assay; details: NCI-H226, 48 h; summary of the method: as §1
COLO 205 = assay: Growth inhibition of human COLO205 cells after 48 hrs by SRB assay; details: COLO 205, 48 h; summary of the method: as §1
PC-3 = assay: Growth inhibition of human PC3 cells after 48 hrs by SRB assay; details: PC-3, 48 h; summary of the method: as §1
HCT-116 = assay: Growth inhibition of human HCT116 cells after 48 hrs by SRB assay; details: HCT-116, 48 h; summary of the method: as §1
RXF 393 = assay: Growth inhibition of human […] cells after 48 hrs by SRB assay; details: RXF 393, 48 h; summary of the method: as §1
Malme-3M = assay: Growth inhibition of human MALME-3M cells after 48 hrs by SRB assay; summary of the method: as §1
MDA-MB-231 = assay: Growth inhibition of human MDA-MB-231 cells after 48 hrs by SRB assay; details: MDA-MB-231, 48 h; summary of the method: as §1
DU-145 = assay: Growth inhibition of human DU145 cells after 48 hrs by SRB assay; details: DU-145, 48 h; summary of the method: as §1
UO-31 = assay: Growth inhibition of human UO31 cells after 48 hrs by SRB assay; details: UO-31, 48 h; summary of the method: as §2
EKVX = assay: Growth inhibition of human EKVX cells after 48 hrs by SRB assay; summary of the method: as §1
SNB-19 = assay: Growth inhibition of human SNB19 cells after 48 hrs by SRB assay; details: SNB-19, 48 h; summary of the method: as §1
SF-268 = assay: Growth inhibition of human SF268 cells after 48 hrs by SRB assay; details: SF-268, 48 h; summary of the method: as §1
SR = assay: Growth inhibition of human SR cells after 48 hrs by SRB assay; summary of the method: as §2
[1] = Growth inhibition of human Hs 578T cells after 48 hrs by SRB assay; summary of the method: as §1
LOX IMVI = assay: Growth inhibition of human LOXIMVI cells after 48 hrs by SRB assay; summary of the method: as §1
OVCAR-8 = assay: Growth inhibition of human OVCAR8 cells after 48 hrs by SRB assay; details: OVCAR-8, 48 h; summary of the method: as §1
U-251 = assay: Growth inhibition of human U251 cells after 48 hrs by SRB assay; details: U-251, 48 h; summary of the method: as §2
NCI-H23 = assay: Growth inhibition of human NCI-H23 cells after 48 hrs by SRB assay; details: NCI-H23, 48 h; summary of the method: as §1
SN12C = assay: Growth inhibition of human SN12C cells after 48 hrs by SRB assay; summary of the method: as §1
SF-295 = assay: Growth inhibition of human SF295 cells after 48 hrs by SRB assay; details: SF-295, 48 h; summary of the method: as §1
NCI-H522 = assay: Growth inhibition of human NCI-H522 cells after 48 hrs by SRB assay; details: NCI-H522, 48 h; summary of the method: as §1
MDA-MB-435 = assay: Growth inhibition of human MDA-MB-435 cells after 48 hrs by SRB assay; details: MDA-MB-435, 48 h; summary of the method: as §1
MDA-MB-468 = assay: Growth inhibition of human MDA-MB-468 cells after 48 hrs by SRB assay; details: MDA-MB-468, 48 h; summary of the method: as §1
HCT-15 = assay: Growth inhibition of human HCT15 cells after 48 hrs by SRB assay; details: HCT-15, 48 h; summary of the method: as §1
[2] = read-out: LC50 (the source's name)

For `COc1ccc(C2CC(c3nc4ccccc4[nH]3)=NN2c2ccccc2)cc1OC` (configuration not stated), which GI50 (HOP-62) is on record?
The GI50 was 19.9 µM.

And the TGI (HOP-62)?
Its TGI is > 100 µM.

And the CC50 (HOP-62; [2])?
Its CC50 is > 100 µM.

And the GI50 (SW-620)?
Its GI50 is 6.45 µM.

What about the TGI (SW-620) of the same compound?
The TGI was 23.3 µM.

And the CC50 (SW-620; [2])?
Its CC50 is 65.7 µM.

What about the GI50 (TK-10) of the same compound?
The GI50 was 15.7 µM.

What about the TGI (TK-10) of the same compound?
The TGI was 65.9 µM.

And the CC50 (TK-10; [2])?
The CC50 was > 100 µM.

And the GI50 (A498)?
Its GI50 is 5.14 µM.

What about the TGI (A498) of the same compound?
The TGI was 58.1 µM.

And the CC50 (A498; [2])?
Its CC50 is > 100 µM.

What about the GI50 (BT-549) of the same compound?
The GI50 was 10.3 µM.

What about the TGI (BT-549) of the same compound?
Its TGI is 69 µM.

What about the CC50 (BT-549; [2]) of the same compound?
The CC50 was > 100 µM.

What about the GI50 (NCI-H226) of the same compound?
The GI50 was 15.3 µM.

And the TGI (NCI-H226)?
Its TGI is > 100 µM.

What about the CC50 (NCI-H226; [2]) of the same compound?
The CC50 was > 100 µM.

What about the GI50 (COLO 205) of the same compound?
Its GI50 is 9.88 µM.

And the TGI (COLO 205)?
Its TGI is 33.2 µM.

And the CC50 (COLO 205; [2])?
The CC50 was > 100 µM.

What about the GI50 (PC-3) of the same compound?
Its GI50 is 6.27 µM.

And the TGI (PC-3)?
Its TGI is 49 µM.

And the CC50 (PC-3; [2])?
The CC50 was > 100 µM.

What about the GI50 (HCT-116) of the same compound?
The GI50 was 3.94 µM.

And the TGI (HCT-116)?
Its TGI is 16.5 µM.

What about the CC50 (HCT-116; [2]) of the same compound?
The CC50 was 49.8 µM.

What about the GI50 (RXF 393) of the same compound?
Its GI50 is 13.4 µM.

And the TGI (RXF 393)?
The TGI was 36.1 µM.

And the CC50 (RXF 393; [2])?
The CC50 was 97 µM.

What about the GI50 (Malme-3M) of the same compound?
The GI50 was 7.47 µM.

And the TGI (Malme-3M)?
The TGI was 92.7 µM.

And the CC50 (Malme-3M; [2])?
Its CC50 is > 100 µM.

What about the GI50 (MDA-MB-231) of the same compound?
The GI50 was 7.19 µM.

And the TGI (MDA-MB-231)?
Its TGI is 91.5 µM.

What about the CC50 (MDA-MB-231; [2]) of the same compound?
The CC50 was > 100 µM.

What about the GI50 (DU-145) of the same compound?
The GI50 was 33.1 µM.

What about the TGI (DU-145) of the same compound?
The TGI was > 100 µM.

And the CC50 (DU-145; [2])?
The CC50 was > 100 µM.

And the GI50 (UO-31)?
The GI50 was 2.2 µM.

And the TGI (UO-31)?
The TGI was 39.8 µM.

What about the CC50 (UO-31; [2]) of the same compound?
Its CC50 is > 100 µM.

What about the GI50 (EKVX) of the same compound?
The GI50 was 9.83 µM.

What about the TGI (EKVX) of the same compound?
Its TGI is > 100 µM.

And the CC50 (EKVX; [2])?
Its CC50 is > 100 µM.

What about the GI50 (SNB-19) of the same compound?
The GI50 was 26.6 µM.

What about the TGI (SNB-19) of the same compound?
The TGI was > 100 µM.

What about the CC50 (SNB-19; [2]) of the same compound?
The CC50 was > 100 µM.

What about the GI50 (SF-268) of the same compound?
The GI50 was 21.3 µM.

What about the TGI (SF-268) of the same compound?
Its TGI is > 100 µM.

And the CC50 (SF-268; [2])?
The CC50 was > 100 µM.

And the GI50 (SR)?
The GI50 was > 100 µM.

And the TGI (SR)?
The TGI was > 100 µM.

And the CC50 (SR; [2])?
Its CC50 is > 100 µM.

What about the GI50 [1] of the same compound?
Its GI50 is 6.18 µM.

And the TGI [1]?
The TGI was 41.2 µM.

What about the CC50 [1, 2] of the same compound?
Its CC50 is > 100 µM.

What about the GI50 (LOX IMVI) of the same compound?
Its GI50 is 5.1 µM.

And the TGI (LOX IMVI)?
The TGI was 21.7 µM.

And the CC50 (LOX IMVI; [2])?
The CC50 was 62.9 µM.

And the GI50 (OVCAR-8)?
Its GI50 is 19.9 µM.

And the TGI (OVCAR-8)?
Its TGI is > 100 µM.

What about the CC50 (OVCAR-8; [2]) of the same compound?
Its CC50 is > 100 µM.

What about the GI50 (U-251) of the same compound?
The GI50 was 7.67 µM.

What about the TGI (U-251) of the same compound?
Its TGI is 80.2 µM.

What about the CC50 (U-251; [2]) of the same compound?
Its CC50 is > 100 µM.

What about the GI50 (NCI-H23) of the same compound?
The GI50 was 16 µM.

What about the TGI (NCI-H23) of the same compound?
The TGI was > 100 µM.

What about the CC50 (NCI-H23; [2]) of the same compound?
Its CC50 is > 100 µM.

What about the GI50 (SN12C) of the same compound?
Its GI50 is 17.3 µM.

And the TGI (SN12C)?
The TGI was > 100 µM.

And the CC50 (SN12C; [2])?
Its CC50 is > 100 µM.

And the GI50 (SF-295)?
The GI50 was 5.98 µM.

What about the TGI (SF-295) of the same compound?
The TGI was 51.4 µM.

What about the CC50 (SF-295; [2]) of the same compound?
Its CC50 is > 100 µM.

What about the GI50 (NCI-H522) of the same compound?
The GI50 was 5.46 µM.

What about the TGI (NCI-H522) of the same compound?
Its TGI is 34.8 µM.

And the CC50 (NCI-H522; [2])?
The CC50 was > 100 µM.

And the GI50 (MDA-MB-435)?
Its GI50 is 4.15 µM.

What about the TGI (MDA-MB-435) of the same compound?
The TGI was > 100 µM.

What about the CC50 (MDA-MB-435; [2]) of the same compound?
Its CC50 is > 100 µM.

What about the GI50 (MDA-MB-468) of the same compound?
Its GI50 is 5.25 µM.

What about the TGI (MDA-MB-468) of the same compound?
Its TGI is 21.2 µM.

And the CC50 (MDA-MB-468; [2])?
The CC50 was 64.9 µM.

And the GI50 (HCT-15)?
Its GI50 is 4.1 µM.

What about the TGI (HCT-15) of the same compound?
The TGI was 20.5 µM.

And the CC50 (HCT-15; [2])?
The CC50 was 70.9 µM.

— ChEMBL document CHEMBL1154686, “Pyrazoline bearing benzimidazoles: search for anticancer agent” (2010)
